Measured values from ChEMBL document CHEMBL1914304 (J Med Chem, 2011).

Legend:
[1] = molecular target: Voltage-dependent T-type calcium channel subunit alpha-1H (Homo sapiens) (UniProt O95180); assay: Inhibition of Cav3.2 at 10 uM after 5 mins by patch clamp assay
Method in brief: (§1)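 Fixed-concentration screen across a panel of 12 cloned cardiac ion channels. The compound was tested at 10 µM for 5 min exposure at room temperature by automated parallel patch clamp, in two cells (n ≥ 2) per channel. Values are mean percent inhibition of channel current.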

[2] = molecular target: T1, Potassium/sodium hyperpolarization-activated cyclic nucleotide-gated channel 4 (Homo sapiens) (UniProt Q9Y3Q4); assay: Inhibition of HCN4 at 10 uM after 5 mins by patch clamp assay
T1 sequence (whole entry): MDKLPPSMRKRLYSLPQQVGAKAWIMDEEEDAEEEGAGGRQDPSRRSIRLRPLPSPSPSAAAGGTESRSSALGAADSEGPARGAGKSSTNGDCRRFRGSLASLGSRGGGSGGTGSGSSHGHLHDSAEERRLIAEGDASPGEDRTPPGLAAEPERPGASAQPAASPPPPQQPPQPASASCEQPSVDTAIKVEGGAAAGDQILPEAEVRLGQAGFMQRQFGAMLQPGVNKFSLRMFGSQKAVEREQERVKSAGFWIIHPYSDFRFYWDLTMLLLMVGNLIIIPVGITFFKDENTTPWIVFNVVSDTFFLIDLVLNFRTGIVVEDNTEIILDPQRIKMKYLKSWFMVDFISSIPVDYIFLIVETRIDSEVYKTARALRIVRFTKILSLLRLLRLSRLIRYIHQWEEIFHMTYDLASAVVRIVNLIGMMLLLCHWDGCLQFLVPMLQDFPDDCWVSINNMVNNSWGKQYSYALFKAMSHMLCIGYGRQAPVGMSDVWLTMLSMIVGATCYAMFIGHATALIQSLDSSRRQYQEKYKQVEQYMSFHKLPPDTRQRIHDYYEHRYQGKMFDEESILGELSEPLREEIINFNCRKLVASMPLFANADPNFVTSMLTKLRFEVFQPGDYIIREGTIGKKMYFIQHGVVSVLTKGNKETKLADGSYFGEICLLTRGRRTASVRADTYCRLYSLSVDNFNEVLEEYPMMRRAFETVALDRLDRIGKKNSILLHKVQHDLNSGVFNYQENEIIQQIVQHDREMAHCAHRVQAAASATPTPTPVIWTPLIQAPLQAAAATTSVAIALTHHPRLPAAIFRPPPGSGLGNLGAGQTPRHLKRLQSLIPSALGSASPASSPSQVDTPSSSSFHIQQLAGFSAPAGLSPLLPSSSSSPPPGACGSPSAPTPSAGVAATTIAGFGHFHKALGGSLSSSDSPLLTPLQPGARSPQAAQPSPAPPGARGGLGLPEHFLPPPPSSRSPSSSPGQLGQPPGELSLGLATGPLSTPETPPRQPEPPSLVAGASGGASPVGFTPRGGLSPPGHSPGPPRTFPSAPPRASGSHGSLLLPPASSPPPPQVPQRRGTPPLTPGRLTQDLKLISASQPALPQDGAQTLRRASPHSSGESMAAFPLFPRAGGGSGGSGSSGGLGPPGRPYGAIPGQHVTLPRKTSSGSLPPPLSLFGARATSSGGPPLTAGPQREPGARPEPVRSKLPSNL
Method in brief: (§2)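 Cardiac ion channel panel run by a contract lab on an automated parallel patch-clamp system at room temperature. Each of 12 cardiac channels was tested with 10 µM compound for 5 min exposure, in two cells per channel (n ≥ 2). Values are reported as mean % inhibition.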

[3] = molecular target: T2, Kir2.1 (Homo sapiens, UniProt P63252); assay: Inhibition of Kir2.1 at 10 uM after 5 mins by patch clamp assay; method in brief: as §2
T2 sequence (P63252 whole entry): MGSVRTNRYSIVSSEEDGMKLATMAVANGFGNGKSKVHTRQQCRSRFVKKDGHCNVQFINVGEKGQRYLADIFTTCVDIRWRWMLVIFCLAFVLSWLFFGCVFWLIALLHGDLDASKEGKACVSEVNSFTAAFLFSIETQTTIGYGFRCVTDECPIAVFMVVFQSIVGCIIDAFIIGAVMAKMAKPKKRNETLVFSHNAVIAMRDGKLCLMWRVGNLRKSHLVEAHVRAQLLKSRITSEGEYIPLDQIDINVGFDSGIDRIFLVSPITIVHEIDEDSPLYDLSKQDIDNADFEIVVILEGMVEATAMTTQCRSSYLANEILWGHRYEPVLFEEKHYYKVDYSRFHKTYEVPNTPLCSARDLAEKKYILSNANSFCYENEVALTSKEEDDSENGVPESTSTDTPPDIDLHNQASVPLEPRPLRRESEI

[4] = molecular target: Sulfonylurea receptor 2, Kir6.2 (Homo sapiens) (UniProt Q14654+O60706); assay: Inhibition of Kir6.2/SUR2A at 10 uM after 5 mins by patch clamp assay; method in brief: as §1
[5] = molecular target: Potassium voltage-gated channel subfamily A member 5 (Homo sapiens) (UniProt P22460); assay: Inhibition of Kv1.5 at 10 uM after 5 mins by patch clamp assay; method in brief: as §2
[6] = molecular target: T3, Kv4.3 (Homo sapiens, UniProt Q9UK17); assay: Inhibition of Kv4.3 at 10 uM after 5 mins by patch clamp assay; method in brief: as §2
T3 sequence (Q9UK17 whole entry): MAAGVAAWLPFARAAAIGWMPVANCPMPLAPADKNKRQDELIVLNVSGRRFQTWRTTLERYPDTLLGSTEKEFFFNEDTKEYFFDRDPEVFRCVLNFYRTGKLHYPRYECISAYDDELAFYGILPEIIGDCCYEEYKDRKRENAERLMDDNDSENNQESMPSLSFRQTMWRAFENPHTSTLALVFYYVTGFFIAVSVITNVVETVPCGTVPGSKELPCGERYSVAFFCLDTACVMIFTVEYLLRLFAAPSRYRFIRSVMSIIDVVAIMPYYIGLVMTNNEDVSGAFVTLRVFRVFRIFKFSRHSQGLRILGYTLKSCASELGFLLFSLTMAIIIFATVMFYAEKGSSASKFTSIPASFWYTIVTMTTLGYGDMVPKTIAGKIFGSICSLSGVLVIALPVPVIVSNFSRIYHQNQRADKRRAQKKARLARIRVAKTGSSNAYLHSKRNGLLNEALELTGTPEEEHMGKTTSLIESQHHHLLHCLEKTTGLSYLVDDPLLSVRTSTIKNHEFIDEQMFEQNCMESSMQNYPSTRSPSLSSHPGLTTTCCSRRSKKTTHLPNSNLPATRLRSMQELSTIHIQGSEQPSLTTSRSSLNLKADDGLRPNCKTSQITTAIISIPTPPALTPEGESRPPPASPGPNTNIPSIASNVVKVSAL

[7] = Inhibition of KvLQT/minK at 10 uM after 5 mins by patch clamp assay; method in brief: as §1

Chain of Potassium voltage-gated channel subfamily A member 5 (Homo sapiens) (P22460 whole entry): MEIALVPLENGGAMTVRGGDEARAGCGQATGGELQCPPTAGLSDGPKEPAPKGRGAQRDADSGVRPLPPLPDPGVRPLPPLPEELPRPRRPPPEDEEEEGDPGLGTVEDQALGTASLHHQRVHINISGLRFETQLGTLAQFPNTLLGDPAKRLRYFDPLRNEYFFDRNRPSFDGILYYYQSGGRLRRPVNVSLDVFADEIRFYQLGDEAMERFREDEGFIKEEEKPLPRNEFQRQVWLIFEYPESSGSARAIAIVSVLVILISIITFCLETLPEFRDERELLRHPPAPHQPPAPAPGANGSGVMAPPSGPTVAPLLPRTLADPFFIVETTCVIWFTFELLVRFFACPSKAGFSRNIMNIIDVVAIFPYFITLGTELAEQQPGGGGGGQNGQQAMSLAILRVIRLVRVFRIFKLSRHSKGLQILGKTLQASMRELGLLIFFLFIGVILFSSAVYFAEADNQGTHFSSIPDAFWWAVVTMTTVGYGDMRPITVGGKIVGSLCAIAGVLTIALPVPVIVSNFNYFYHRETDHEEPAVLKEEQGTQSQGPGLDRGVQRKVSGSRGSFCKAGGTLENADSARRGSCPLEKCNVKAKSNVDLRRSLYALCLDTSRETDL
Chain of Voltage-dependent T-type calcium channel subunit alpha-1H (Homo sapiens) (O95180 whole entry): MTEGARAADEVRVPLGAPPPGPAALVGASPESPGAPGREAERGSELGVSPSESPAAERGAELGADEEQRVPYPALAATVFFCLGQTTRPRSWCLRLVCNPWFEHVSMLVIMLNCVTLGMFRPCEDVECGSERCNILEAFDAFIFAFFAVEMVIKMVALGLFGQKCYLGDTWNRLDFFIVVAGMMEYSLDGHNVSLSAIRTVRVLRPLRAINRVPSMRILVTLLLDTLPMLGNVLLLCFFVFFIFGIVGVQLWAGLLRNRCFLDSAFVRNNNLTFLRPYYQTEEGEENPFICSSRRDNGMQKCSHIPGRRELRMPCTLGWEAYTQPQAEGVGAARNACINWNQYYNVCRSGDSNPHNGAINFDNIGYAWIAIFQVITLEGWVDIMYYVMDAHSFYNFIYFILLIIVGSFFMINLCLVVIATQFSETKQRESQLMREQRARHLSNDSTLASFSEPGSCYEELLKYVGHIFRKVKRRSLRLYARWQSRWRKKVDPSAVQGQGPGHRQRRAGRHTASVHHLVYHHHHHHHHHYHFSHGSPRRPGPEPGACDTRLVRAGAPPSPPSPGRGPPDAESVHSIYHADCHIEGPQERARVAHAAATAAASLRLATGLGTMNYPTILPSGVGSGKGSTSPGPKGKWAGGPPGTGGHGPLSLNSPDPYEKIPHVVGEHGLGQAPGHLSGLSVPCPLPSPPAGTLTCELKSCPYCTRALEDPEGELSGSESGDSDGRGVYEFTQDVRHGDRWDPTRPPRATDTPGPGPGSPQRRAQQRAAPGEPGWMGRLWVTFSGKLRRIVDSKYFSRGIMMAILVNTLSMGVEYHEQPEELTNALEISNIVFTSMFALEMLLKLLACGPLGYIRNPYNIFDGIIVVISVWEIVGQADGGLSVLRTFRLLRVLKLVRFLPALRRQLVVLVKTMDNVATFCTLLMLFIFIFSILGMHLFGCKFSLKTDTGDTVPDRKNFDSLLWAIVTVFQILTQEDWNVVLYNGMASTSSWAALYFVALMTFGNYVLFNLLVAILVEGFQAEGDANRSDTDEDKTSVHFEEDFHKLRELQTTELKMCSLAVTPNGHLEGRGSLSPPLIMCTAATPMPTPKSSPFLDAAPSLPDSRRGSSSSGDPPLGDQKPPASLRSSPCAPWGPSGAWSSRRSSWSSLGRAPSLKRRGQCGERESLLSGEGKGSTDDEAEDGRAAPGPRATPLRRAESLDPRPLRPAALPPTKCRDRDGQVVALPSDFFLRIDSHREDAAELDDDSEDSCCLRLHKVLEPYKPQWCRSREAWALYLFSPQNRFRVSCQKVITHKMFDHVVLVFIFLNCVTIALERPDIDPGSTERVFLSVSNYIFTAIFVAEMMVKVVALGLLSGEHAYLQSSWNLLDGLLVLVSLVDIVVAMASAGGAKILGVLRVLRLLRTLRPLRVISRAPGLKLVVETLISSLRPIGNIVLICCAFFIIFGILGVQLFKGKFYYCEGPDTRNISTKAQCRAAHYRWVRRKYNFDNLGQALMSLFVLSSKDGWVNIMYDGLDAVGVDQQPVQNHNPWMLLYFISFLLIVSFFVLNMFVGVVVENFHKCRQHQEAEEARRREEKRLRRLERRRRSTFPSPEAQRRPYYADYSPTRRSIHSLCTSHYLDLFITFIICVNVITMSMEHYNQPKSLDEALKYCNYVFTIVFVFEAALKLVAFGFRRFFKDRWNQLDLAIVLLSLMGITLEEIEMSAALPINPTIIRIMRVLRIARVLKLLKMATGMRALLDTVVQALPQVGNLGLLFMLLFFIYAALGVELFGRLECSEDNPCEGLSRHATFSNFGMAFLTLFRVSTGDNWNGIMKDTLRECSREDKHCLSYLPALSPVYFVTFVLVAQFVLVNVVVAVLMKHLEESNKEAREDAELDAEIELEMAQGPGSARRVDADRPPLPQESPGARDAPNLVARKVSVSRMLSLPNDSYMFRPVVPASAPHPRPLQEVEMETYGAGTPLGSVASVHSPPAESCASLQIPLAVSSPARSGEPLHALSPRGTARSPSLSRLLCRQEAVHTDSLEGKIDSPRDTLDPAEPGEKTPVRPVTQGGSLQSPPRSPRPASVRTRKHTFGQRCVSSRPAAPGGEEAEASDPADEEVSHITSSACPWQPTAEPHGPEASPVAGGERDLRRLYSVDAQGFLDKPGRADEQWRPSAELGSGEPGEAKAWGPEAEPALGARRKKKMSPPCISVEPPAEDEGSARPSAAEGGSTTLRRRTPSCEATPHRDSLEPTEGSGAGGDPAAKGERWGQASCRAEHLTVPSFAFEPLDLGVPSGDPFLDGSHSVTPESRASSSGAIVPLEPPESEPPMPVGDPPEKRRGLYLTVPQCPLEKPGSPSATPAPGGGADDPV

Compound `CCCNCC(O)COc1ccccc1C(=O)CCc1ccccc1` (racemic) [PROPAFENONE] has an inhibition [1] of 60.2%, an inhibition [2] of 54.6% and an inhibition at 5 min, 10 µM [3] of 0.2%. For the same compound, the inhibition [4] was 89.6%, the inhibition [5] was 65.4% and the inhibition at 5 min, 10 µM [6] was 44.1%. It also gave an inhibition [7] of 33%.
